The term IC50 denotes the concentration needed to halve the response being measured.

Converted amounts (≈) assume the structure as drawn.

Assay [1] addresses Prostaglandin G/H synthase 1 (Homo sapiens, UniProt P23219). In words: Inhibition of COX-1 (unknown origin).
Assay [2] is described as follows: Antioxidant activity assessed as DPPH free radical scavenging activity in iron free medium. It is filed as functional.
For assay [3], the target named is T1, Prostaglandin G/H synthase 2 (Homo sapiens, UniProt P35354).
T1 sequence (P35354 whole entry): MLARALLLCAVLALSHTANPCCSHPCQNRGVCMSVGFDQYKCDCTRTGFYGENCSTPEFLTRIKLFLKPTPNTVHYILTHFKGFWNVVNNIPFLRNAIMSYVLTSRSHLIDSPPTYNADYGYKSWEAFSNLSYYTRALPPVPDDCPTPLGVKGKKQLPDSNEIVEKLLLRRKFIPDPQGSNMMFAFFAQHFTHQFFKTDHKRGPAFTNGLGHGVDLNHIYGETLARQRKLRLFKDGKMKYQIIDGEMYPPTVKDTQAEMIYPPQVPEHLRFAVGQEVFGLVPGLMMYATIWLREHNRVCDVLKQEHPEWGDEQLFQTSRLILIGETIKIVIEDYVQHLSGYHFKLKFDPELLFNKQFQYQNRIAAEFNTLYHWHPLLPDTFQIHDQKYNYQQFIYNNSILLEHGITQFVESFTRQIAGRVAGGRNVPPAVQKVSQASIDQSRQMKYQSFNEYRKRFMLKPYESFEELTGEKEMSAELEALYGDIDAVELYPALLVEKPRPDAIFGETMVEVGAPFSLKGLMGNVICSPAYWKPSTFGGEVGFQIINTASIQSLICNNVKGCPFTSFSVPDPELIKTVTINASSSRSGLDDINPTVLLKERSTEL
In words: Inhibition of COX-2 (unknown origin). An outline of the steps:
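Percent COX-2 inhibition was measured at several compound concentrations. Mefenamic acid served as the reference standard.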

Sequence of Prostaglandin G/H synthase 1 (P23219 whole entry): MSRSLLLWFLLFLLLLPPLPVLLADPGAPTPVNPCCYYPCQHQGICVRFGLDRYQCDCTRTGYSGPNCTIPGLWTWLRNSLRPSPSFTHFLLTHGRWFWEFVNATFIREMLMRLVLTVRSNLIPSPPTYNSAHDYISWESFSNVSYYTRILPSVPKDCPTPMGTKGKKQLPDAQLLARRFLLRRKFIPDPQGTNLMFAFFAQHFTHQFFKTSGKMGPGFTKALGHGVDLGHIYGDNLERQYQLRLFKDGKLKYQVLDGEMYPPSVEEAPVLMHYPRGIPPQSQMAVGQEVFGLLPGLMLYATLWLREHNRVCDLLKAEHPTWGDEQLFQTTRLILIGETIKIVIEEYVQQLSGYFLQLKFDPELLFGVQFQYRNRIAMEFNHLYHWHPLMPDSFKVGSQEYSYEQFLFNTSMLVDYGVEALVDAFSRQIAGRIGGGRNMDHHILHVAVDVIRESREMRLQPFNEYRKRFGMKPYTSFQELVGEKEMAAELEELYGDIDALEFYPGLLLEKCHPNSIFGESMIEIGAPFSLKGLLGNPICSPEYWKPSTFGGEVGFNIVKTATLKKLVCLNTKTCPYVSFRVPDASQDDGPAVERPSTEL

Take `Cc1cc(C)c2c(CSc3nnc(CSc4nc5ccccc5o4)o3)cc(=O)oc2c1`: the figures for the half-inhibitory concentration (IC50) in assay [1], in assay [2] and in assay [3] were 1120 µM, 33.41 µg/mL (≈ 74 µM) and 55.4 µM, respectively.
For `O=c1cc(CSc2nnc(CSc3nc4ccccc4o3)o2)c2ccc3ccccc3c2o1` the same measures were 919 µM, 23.71 µg/mL (≈ 50.1 µM) and 27.1 µM.
The like results for `Cc1ccc2oc(=O)cc(CSc3nnc(CSc4nc5ccccc5o4)o3)c2c1` were, in that order, 562 µM, 24.04 µg/mL (≈ 54.9 µM) and 45.6 µM.
Take `O=c1cc(CSc2nnc(CSc3nc4ccccc4o3)o2)c2c(ccc3ccccc32)o1`: the results for the IC50 in assay [1], in assay [2] and in assay [3] were 226 µM, 45.86 µg/mL (≈ 96.8 µM) and 51.9 µM, respectively.
As to `O=c1cc(CSc2nnc(CSc3nc4cc(Cl)ccc4o3)o2)c2c(ccc3ccccc32)o1`, the concentration for half-maximal inhibition (IC50) was 642 µM in assay [1], 26.78 µg/mL (≈ 52.7 µM) in assay [2] and 34.8 µM in assay [3].
The like results for `O=c1cc(CSc2nnc(CSc3nc4cc(Cl)ccc4o3)o2)c2ccc3ccccc3c2o1` were, in that order, 558 µM, 23.95 µg/mL (≈ 47.1 µM) and 22.3 µM.
As for `Cc1cc(C)c2c(CSc3nnc(CSc4nc5cc(Cl)ccc5o4)o3)cc(=O)oc2c1`, the IC50 in assay [1] was 505 µM; in assay [2], 26.98 µg/mL (≈ 55.5 µM); in assay [3] it was 27.2 µM.
The like results for `COc1ccc2oc(=O)cc(CSc3nnc(CSc4nc5cc(Cl)ccc5o4)o3)c2c1` were, in that order, 1180 µM, 52.85 µg/mL (≈ 108 µM) and 91.3 µM.
The like results for `COc1ccc2oc(=O)cc(CSc3nnc(CSc4nc5ccccc5o4)o3)c2c1` were, in that order, 230 µM, 63.09 µg/mL (≈ 139 µM) and 72.6 µM.
The like results for `Cc1ccc2c(CSc3nnc(CSc4nc5cc(Cl)ccc5o4)o3)cc(=O)oc2c1` were, in that order, 308 µM, 27.73 µg/mL (≈ 58.8 µM) and 29 µM.
As to `Cc1ccc2c(CSc3nnc(CSc4nc5ccccc5o4)o3)cc(=O)oc2c1`, the IC50 is 199 µM in assay [1], 49.87 µg/mL (≈ 114 µM) in assay [2] and 54.3 µM in assay [3].
For `Cc1ccc2oc(=O)cc(CSc3nnc(CSc4nc5cc(Cl)ccc5o4)o3)c2c1` the same measures were 437 µM, 48.69 µg/mL (≈ 103 µM) and 115 µM.
For `O=C1O[C@H]([C@@H](O)CO)C(O)=C1O` [ASCORBIC ACID], the IC50 in assay [2] came out at 25.74 µg/mL (≈ 146 µM).
As to `Cc1cccc(Nc2ccccc2C(=O)O)c1C` [MEFENAMIC ACID], the IC50 in assay [1] is 772 µM; in assay [3], 104 µM.
